T cruzi growth-1 – inhibitors of T. cruzi proliferation | inhibition, % at 8.34 µM | 77,000 tested, 5.9% active | T. cruzi beta-gal in NIH3T3, GalScreen luminescence, 90 h;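 active = mean inhibition above about 93%, with at least 55% of replicates each passing it, limit read from the data, passing the limit was not always enough; inconclusive = only one of those two conditions holds; inactive = neither condition holds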
GASC1 inh – KDM4C (human) demethylase inhibition; inhibition, % at 12.5 µM; 96,000 tested, 0.15% active; GST-KDM4C 2-372, H3K9me3 peptide, LANCE TR-FRET; AID 720574; Q9H3R0;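 active = mean replicate inhibition above about 25%, with at least 55% of replicates also reaching it, limit read from the data, passing the limit was not always enough; inconclusive = only one of those two conditions met; inactive = neither condition met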
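Test system – GST-tagged GASC-1 (JMJD2C) catalytic fragment, aa 2-372 · Medium – HEPES buffer, pH 7.5, plus ascorbate · Reagent – H3K9me3 peptide with Fe(II)/2OG · Compound – one test concentration per compound · Timing – 30 min reaction, 60 min detection, RT · Technique – TR-FRET with Eu antibody and ULight streptavidin, EDTA stop · Read-out basis – inhibition from TR-FRET ratio decrease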
IDH1 mut inh – inhibitors of human IDH1 R132H. 70,000 tested, 0.18% active. O75874. AID 624101. inhibition, % at 10 µM. IDH1 R132H reductase, diaphorase/resazurin fluorescence, 60 min; in the data active = inhibition above about 34%; inconclusive = no clear call, values can overlap the other calls; inactive = below about 11%;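 also: 0% = DMSO and 100% = no enzyme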
Target sequence (O75874 whole entry R132H): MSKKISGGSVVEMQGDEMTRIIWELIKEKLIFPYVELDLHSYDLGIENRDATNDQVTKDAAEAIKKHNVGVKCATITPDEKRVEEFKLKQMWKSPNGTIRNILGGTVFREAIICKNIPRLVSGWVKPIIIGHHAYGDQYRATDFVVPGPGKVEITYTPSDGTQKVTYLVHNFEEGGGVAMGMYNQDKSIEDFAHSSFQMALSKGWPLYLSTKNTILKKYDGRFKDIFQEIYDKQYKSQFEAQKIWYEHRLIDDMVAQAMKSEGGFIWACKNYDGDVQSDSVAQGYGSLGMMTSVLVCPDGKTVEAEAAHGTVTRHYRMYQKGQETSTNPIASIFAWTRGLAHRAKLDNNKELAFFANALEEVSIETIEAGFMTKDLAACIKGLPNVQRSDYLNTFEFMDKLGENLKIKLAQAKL
T cruzi growth-2 – blocks T. cruzi growth in NIH3T3 host cells. 5,600 tested, 72% active. inhibition, % at 8.35 µM. shares compounds with T cruzi growth-1. T. cruzi beta-gal in NIH3T3, GalScreen luminescence, 90 h;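 active = mean replicate inhibition above about 95% and at least 55% of replicates individually reaching it, limit read from the data; inconclusive = only one of the two criteria is met; inactive = neither criterion is met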
T cruzi growth-3 – inhibitors of T. cruzi proliferation; shares compounds with T cruzi growth-1; T. cruzi beta-gal in NIH3T3, GalScreen luminescence, 90 h; inhibition, % at 2.09 µM; 5,600 tested, 21% active; AID 651740;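 active = mean inhibition above about 95%, with at least 55% of replicates also reaching it, limit read from the data; inconclusive = meets just one of the two conditions; inactive = meets neither condition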;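 also: plate controls were neutral control median for no effect and positive control median for full effect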
3T3 cytotox – kills mouse NIH/3T3 fibroblasts. 5,600 tested, 14% active. cytotoxicity (signal decrease), % at 8.35 µM. shares compounds with T cruzi growth-1. NIH/3T3 viability, CellTiter-Glo ATP luminescence, 90 h;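 active = mean signal decrease across replicates above about 35% based on untreated-well scatter, with enough replicates individually passing, limit read from the data; inconclusive = no rule stated though some were filed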;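 also: 0% = median of neutral control wells and 100% = median of positive control wells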
NIH3T3 tox 2 – NIH/3T3 (mouse) viability loss | NIH/3T3 viability, CellTiter-Glo ATP luminescence, 90 h | 5,600 tested, 56% active | shares compounds with T cruzi growth-1 | AID 651744 | inhibition, % at 24.9 µM;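 active = mean loss of cell viability signal at or above a set limit, and enough replicates individually reaching it; inconclusive = meets only the mean limit or only the replicate share; inactive = meets neither condition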;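 also: 0% = median of neutral control wells and 100% = median of positive control wells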
An asterisk follows results filed as active; ? = inconclusive; / = no result shown. The full list was thinned out, with hits kept by preference.

SMILES	T cruzi growth-1	GASC1 inh	IDH1 mut inh	T cruzi growth-2	T cruzi growth-3	3T3 cytotox	NIH3T3 tox 2
C[C@@H]1CN([C@@H](C)CO)C(=O)c2cccc(NC(=O)c3cnccn3)c2O[C@@H]1CN(C)Cc1ccc(C(=O)Nc2ccccc2N)cc1	106*	-1	/	93	84	47*	91*
CCCOc1ccc(Oc2nc(NCC)nc(OC)n2)nn1	/	/	1	/	/	/	/
COc1ccc(CN(C)C[C@H]2OCCCC[C@H](C)Oc3ccc(NC(=O)Nc4cccc5ccccc45)cc3C(=O)N([C@@H](C)CO)C[C@H]2C)cc1	?	-4	2	106*	92	25	?
Cc1[nH]n(-c2ccccc2)c(=S)c1C=NC(C)Cc1ccccc1 (stereo not given)	/	/	-5	/	/	/	/
COc1ccc(NC(=O)NCc2cc(C)n(C)n2)cc1OC	/	/	0	/	/	/	/
Cc1noc(C)c1NC(=O)Nc1ccc2c(c1)C(=O)N(C)[C@@H]1CC[C@H](CC(=O)N[C@H]3CCN(Cc4ccccc4)C3)O[C@@H]1CO2	109*	2	/	27	8	-4	-1
COc1cccc(CNC(=O)[C@@H]2[C@@H](CO)[C@@H]3Cn4c(cccc4=O)[C@H]2N3C(=O)C2CCC2)c1	1	0	/	/	/	/	/
C[C@H]1CN([C@@H](C)CO)C(=O)c2cc(/C=C/c3ccccc3)cnc2O[C@@H]1CN(C)C(=O)Nc1ccccc1F	126*	-2	-2	108*	107*	-2	14
CCOC(=O)COc1ccc2c(=O)c(-c3ccccc3OC)c(C(F)(F)F)oc2c1	/	/	1	/	/	/	/
CC(C)CC#Cc1ccc2c(c1)O[C@@H](CN(C)CC1CC1)[C@@H](C)CN([C@@H](C)CO)S2(=O)=O	111*	-1	-1	110*	89	21	103*
CO[C@H](CN(C)S(=O)(=O)c1ccc(Cl)cc1)[C@H](C)CN(Cc1ccccc1Cl)[C@H](C)CO	106*	-3	-1	111*	26	33	107*
CNC[C@H]1Oc2cc(C#Cc3cccc(F)c3)ccc2S(=O)(=O)N([C@@H](C)CO)C[C@@H]1C	85	-5	0	/	/	/	/
CC(=O)c1cccc(NC(=O)CN(c2cc(Cl)c(Cl)cc2Cl)S(C)(=O)=O)c1	/	/	0	/	/	/	/
COc1ccccc1OCC(=O)Nc1c[nH]c(=O)[nH]c1=O	/	/	-1	/	/	/	/
CN(C)C(=O)c1ccc(-c2ccc3c(c2)[C@@H]2[C@@H](CCN2C(=O)c2ccc4c(c2)OCO4)[C@@H](CO)N3)cc1	100*	0	/	109*	61	2	1
COc1ccc(NC(=O)N(C)C[C@@H]2Oc3cc(C#CCC(C)C)ccc3S(=O)(=O)N([C@@H](C)CO)C[C@@H]2C)cc1	99*	-1	0	106*	111*	-11	96*
COc1ccccc1S(=O)(=O)N(C)C[C@@H]1Oc2cc(C#CCC(C)C)ccc2S(=O)(=O)N([C@H](C)CO)C[C@@H]1C	46	-1	-2	/	/	/	/
CN(C)CC#Cc1ccc([C@@H]2[C@H](CO)N3CCCCN(C(=O)Nc4ccccc4F)C[C@@H]23)cc1	102*	4	/	?	93	-8	39*
C[C@H](CO)N1C[C@H](C)[C@H](CN(C)C(=O)C2CCCCC2)Oc2cc(C#CC3CC3)ccc2S1(=O)=O	?	-2	/	106*	67	11	27
Cc1noc(C)c1NC(=O)Nc1ccc2c(c1)C(=O)N(C)[C@H]1CC[C@@H](CC(=O)N[C@H]3CCN(Cc4ccccc4)C3)O[C@@H]1CO2	104*	1	/	-23	14	0	-7
N#C[C@H]1[C@H](c2ccc(C#CC3CCCCC3)cc2)[C@@H](CO)N1C(=O)Nc1ccc(F)cc1	/	1	/	/	/	/	/
COCC#Cc1ccc([C@@H]2[C@@H](CO)N3CCCCN(Cc4cncnc4)C[C@@H]23)cc1	106*	0	/	?	-11	7	-1
COc1ccc(/C=N/NC(=O)CCCCCC(=O)NO)cc1O	/	/	-1	/	/	/	/
COc1ccccc1C#Cc1ccc2c(c1)O[C@H](CN(C)Cc1ccncc1)[C@@H](C)CN([C@@H](C)CO)S2(=O)=O	127*	1	0	93	98*	74*	104*
COC(=O)/C=C(\C)CCC1(C)C(C)CCC2(C)C(C)=CC(=O)CC21 (stereo not given)	/	/	0	/	/	/	/
SMILES	T cruzi growth-1	GASC1 inh	IDH1 mut inh	T cruzi growth-2	T cruzi growth-3	3T3 cytotox	NIH3T3 tox 2
O=C(CSc1nccc(=O)[nH]1)N1CCc2ccccc21	/	/	0	/	/	/	/
COc1ccc(C)cc1NC(=O)CSc1nnnn1-c1ccccc1	/	/	0	/	/	/	/
CC(Sc1nc(-c2ccccc2)c(C#N)c(=O)[nH]1)C(=O)Nc1cccc(Cl)c1 (stereo not given)	/	/	1	/	/	/	/
O=C(Nc1ccc(F)cc1)N1CCCCN2[C@@H](CO)[C@H](c3ccc(-c4ccncc4)cc3)[C@@H]2C1	81	-2	/	/	/	/	/
C[C@H]1CN([C@@H](C)CO)C(=O)c2cc(-c3cccnc3)cnc2O[C@H]1CN(C)Cc1ccc(Oc2ccccc2)cc1	31	3	0	/	/	/	/
COc1ccc(CN(C)C[C@@H]2OCCCC[C@@H](C)Oc3ccc(NC(=O)Nc4cccc5ccccc45)cc3C(=O)N([C@@H](C)CO)C[C@H]2C)cc1	79	14	0	/	/	/	/
COc1ccc(C(C)C)cc1S(=O)(=O)n1cnc2ccccc21	/	/	0	/	/	/	/
NC(=O)C1CCN(C(=O)CSc2nc(-c3ccccc3)cc(=O)[nH]2)CC1	/	/	0	/	/	/	/
COc1cc([N+](=O)[O-])ccc1NC(=S)NCc1cn(-c2ccccc2)nc1-c1ccccc1	/	/	0	/	/	/	/
C[C@@H]1CCCCO[C@@H](CN(C)S(=O)(=O)c2cn(C)cn2)[C@H](C)CN([C@H](C)CO)C(=O)c2cc(NS(C)(=O)=O)ccc2O1	33	0	-5	/	/	/	/
CCc1cc(C(=O)OC)c(NC(=O)CC2Nc3cccc4cccc(c34)NC2=O)s1 (stereo not given)	/	/	0	/	/	/	/
Cc1noc(C)c1S(=O)(=O)Nc1ccc2c(c1)C(=O)N([C@H](C)CO)C[C@H](C)[C@H](CN(C)Cc1ccc(C(F)(F)F)cc1)OCCCC[C@H](C)O2	101*	8	/	97*	105*	29	105*
